According to ChEMBL document CHEMBL4513216, “Probing the Open Global Health Chemical Diversity Library for Multistage-Active Starting Points for Next-Generation Antimalarials” (ACS Infect Dis, 2020):

Experiment: Toxicity liver stage against HepG2, at 10uM
Assay type: cell-based
Set-up: test concentration 10 uM, cell line HepG2-A16-CD81EGFP
Conditions: human, HepG2-A16-CD81EGFP cells; read-out: INHIBITION
How it was run: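 Uninfected HepG2-A16-CD81EGFP cells, 3 × 10^3 per well, 1536-well, plated on prespotted compound at 10 μM final, parasite-free screening media added to match infected plates; puromycin 10 μM positive, DMSO 0.5% negative; run in parallel with 48 h PbLuc assay at 37 °C, 5% CO2; viability by CellTiter-Glo luminescence, normalized to controls.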

| SMILES | cytotoxicity at 10 µM |
| --- | --- |
| O=c1[nH]c(NCCCO)nc2c1C1(CCCC1)Cc1ccccc1-2 | 8.79% |
| Cc1nn(C(=O)c2cccnc2)c(C)c1C | -8.62% |
| Cc1ccc(OCc2occc2C(=O)O)cc1 | -3.76% |
| CNC(=O)NC(=O)C(NCc1cccs1)c1ccccc1 (configuration not stated) | 6.75% |
| O=C(c1cc(Cl)c(Br)[nH]1)N1CCN(Cc2ccco2)CC1 | -55.7% |
| FC(F)(F)c1cccc(CN2CCOC[C@H](Oc3cccnc3)C2)c1 | 7.74% |
| CCN1Cc2cc3c(cc2NCCC1=O)OCO3 | -7.44% |
| COc1cc(NC(=O)C2CC(=O)N(c3cccc(Br)c3)C2)ncn1 (configuration not stated) | 33.4% |
| COCC(=O)N1CCC2(CCC2NS(=O)(=O)c2ccccc2)CC1 (configuration not stated) | 0.073% |
| O=C(c1ccc[nH]1)N1C[C@H](OCc2ccccn2)[C@H]2COC[C@H]21 | 0.238% |
| COc1ncc(C(=O)NCc2ccccc2)cn1 | -3.99% |
| Cc1ccc(CN2CC[C@H]3C[C@@H](c4nc(C5CC5)cs4)O[C@@H]3C2)o1 | -4.29% |
| CCCN1CCN(C(=O)Cn2nc(C(F)(F)F)c(Br)c2C2CC2)CC1 | 2.2% |
| CCn1ncc(-c2cc(C(F)F)nc3sc(C(N)=O)c(N)c23)c1C | 10.3% |
| Cc1c(Cl)cccc1NC(=O)N1CCN(Cc2ccccn2)CC1 | -5.55% |
| CCOC(=O)Cn1nnnc1-c1ccccc1 | 0.363% |
| CCOC(=O)CNC(=O)N1CCN(c2ncccn2)CC1 | 10.6% |
| OC1(Cn2ccc3ncccc32)CCN(Cc2cccs2)CC1 | -9.65% |
| CC(=O)N1C[C@@H](c2ccsc2)[C@@H]2CN(Cc3ccccc3C)CC[C@@H]21 | -5% |
| CCC(C)(C)NC(=O)C[S+]([O-])Cc1csc(C2CCCC2)n1 (configuration not stated) | -41.3% |
| O=C(CCn1cncn1)NCC1CCCC1 | -43.1% |
| Cn1cnnc1S(=O)(=O)Cc1cc(Cl)c2c(c1)OCCO2 | -44.7% |

| SMILES | cytotoxicity at 10 µM |
| --- | --- |
| N#Cc1ncn(Cc2c(F)cccc2Cl)n1 | -3.94% |
| N#CCCN(CC(=O)Nc1ccc(Br)cc1Cl)Cc1cccnc1 | 11% |
| CCNC(=O)C(C)NC(=O)Nc1ccccc1SC(F)(F)F (configuration not stated) | -9.5% |
| COc1ccc(CNCc2c(C)nc3sc(C)cn23)c(OC)c1OC | -1.99% |
| CCOCCN1CCN(CCC(=O)N2CCCCC2)CC1 | -7.71% |
| Cc1ccnc(C(NC(=O)c2sc(C)nc2C)C2CC2)n1 (configuration not stated) | -11% |
| CN(Cc1ccc(N(C)C)cc1)C(=O)CS(=O)(=O)c1ccc(Cl)cc1 | 22.2% |
| CCOc1cc(CN(C)CCC#N)ccc1OC(F)F | -5.81% |
| COc1cccc(N2CCN(CCC(=O)NC3CCCCC3)CC2)c1 | -5.64% |
| Cc1nc(C)n(CC2CN(CC(=O)Nc3ccncc3)CCO2)n1 (configuration not stated) | -0.654% |
| CCOC(C)C(=O)Nc1ccc(Sc2nncn2C)c(Cl)c1 (configuration not stated) | -1.37% |
| c1ccc(-n2nnnc2NCc2ccc3c(c2)OCO3)cc1 | 29.5% |
| Cc1[nH]ncc1C(C)NCc1ccc(F)cc1 (configuration not stated) | 3.28% |
| Cc1c(C(=O)N(CCN(C)C)Cc2ccccn2)oc2ccccc12 | 14.4% |
| CS(=O)(=O)c1cccc(C(=O)NCc2nc3cc(F)ccc3[nH]2)c1 | 12.2% |
| CCC(C)NC(=O)c1cccc(CNCc2csc(C(C)C)n2)c1 (configuration not stated) | 9.48% |
| OC1CCN(Cc2ccc(CNc3ncc(Cl)cc3F)cc2)CC1 | 9.96% |
| CCNC(=O)N(C)C1CCCc2nc(C)sc21 (configuration not stated) | 12.2% |
| Cc1csc(C2(NCc3nc(-c4ccco4)oc3C)CCCC2)n1 | 7.2% |
| O=C(Cc1ccccc1F)NCC1CCN(CCN2CCOCC2)C1 (configuration not stated) | -47% |
| COc1ccc(-c2nnc(SC(C)C(=O)NCC(C)C)[nH]2)c(OC)c1 (configuration not stated) | 83.5% |
| CN1CCC2(C=C(C(=O)N(C)C)c3ccccc32)CC1 | -102% |

| SMILES | cytotoxicity at 10 µM |
| --- | --- |
| Cc1csc([C@H]2C[C@@H]3CCN(Cc4cc(C)on4)C[C@H]3O2)n1 | -99.4% |
| Cn1ccnc1CN1CCC2(COCCN(S(=O)(=O)C3CC3)C2)C1 (configuration not stated) | 12.7% |
| CCC1=NC2(CCC(C(=O)Nc3ccc(C)nc3)CC2)C(=O)N1C (configuration not stated) | 8.79% |
| CC(=O)N1CCc2nc(-c3ccc(F)cc3)nc(NC(C)C)c2CC1 | -114% |
| CC(C)N(C)Cc1cn2c(n1)CN(C(=O)c1ccc[nH]1)CC2 | -73.2% |
| Cc1nc(CN2C[C@@H](CN3CCOCC3)[C@@H](CO)C2)c2ccccn12 | 0.363% |
| CCN(CC)C1CCN(c2ncnc3c2CCN(C(=O)C2CC2)C3)C1 (configuration not stated) | 1.52% |
| COc1ccc2cc(C3CN(C(=O)CN4CCCC4)CCO3)ccc2c1 (configuration not stated) | -6.88% |
| COc1cc2ncn(Cc3ncc[nH]3)c(=O)c2cc1OC | 5.56% |
| CCCn1cc(-c2cc(-c3cc(CC)n[nH]3)c(C#N)c(N)n2)c(C)n1 | -6.7% |
| CN(Cc1ccccc1)CC1(O)CCCN(CCC2CCCCC2)C1=O (configuration not stated) | -2.3% |
| O=C1CC2(CCN(c3nccc(-c4cc(C(=O)O)ccn4)n3)CC2)CN1 | 2.16% |
| CCN1CC(NC(=O)Nc2nc(C)n(C(C)C)n2)CC1=O (configuration not stated) | -5.58% |
| Cc1cc(N[C@H]2CCCN(Cc3ccccc3)C2)n2nc(C)cc2n1 | 1.53% |
| C[C@@H]1CCC[C@H](C)N1CC(=O)N1CCc2[nH]c(-c3ccccc3)nc2C1 | 4.02% |
| Cc1ccccc1C(=O)NC[C@@H]1CCN(C(=O)c2cscn2)C[C@H]1O | -52.2% |
| Cc1cnc(NC(=O)c2ccc(C3CCCN3CC(C)C)s2)s1 (configuration not stated) | 9.45% |
| Cc1ccc(NC(=O)CNC(C)CN2CCCCC2)c(F)c1 (configuration not stated) | -51.6% |
| CSc1nnc(CC2CCN(C(=O)Cc3ccncc3)CC2)n1C | -46.7% |
| CC(C)N1CC2(CCCN(c3ccnc4ccccc34)C2)CCC1=O (configuration not stated) | 8.62% |
| CC(C)[C@@H]1CN(C(=O)C2(c3ccccc3)CCN(C)CC2)C[C@H]1C(=O)O | 8.73% |
| Cc1ccc(C(=O)N2CCCC(Cn3cc(C(C)(C)N)nn3)C2)s1 (configuration not stated) | -19.1% |

| SMILES | cytotoxicity at 10 µM |
| --- | --- |
| COCCCN1C(=O)CC[C@H]2CN(c3ccnc4ccccc34)CC[C@H]21 | -3.63% |
| Cc1ccccc1N1CC(C)N(C(=O)CCn2cccn2)CC1=O (configuration not stated) | 10.1% |
| O=C(NCCN1CCOCC1)c1cc(COc2ccccc2F)[nH]n1 | 13.1% |
| COc1ccc(C)cc1-n1cnnc1CC1CCNCC1 | -11.4% |
| CC(=O)NCCC1CCN(c2nc(C(C)(C)C)nc3c2cnn3C)CC1 | -0.891% |
| CCOc1cc(CNCc2cnc(C)cn2)c(Cl)cc1OC(C)C | 4.86% |
| CC/C=C(\C)CN1CCC(CNC(=O)c2c[nH]c(=O)c(Cl)c2)C1 (configuration not stated) | -13.2% |
| CCc1csc(CNC2CCN(Cc3ccccc3)C2)n1 (configuration not stated) | 4.82% |
| CCn1cc(CN2CCCC3(CCC(=O)N(CCC(C)C)C3)C2)cn1 (configuration not stated) | -4.73% |
| CN(C(=O)c1cccc(NCc2cccs2)c1)C(C1CC1)C1CC1 | 8.41% |
| CCCN1CCC(NC(=O)c2csc(C)c2C)CC1 | -137% |
| CC(Nc1ncnc2c1CCNC2)c1ccc(C(C)(C)C)cc1 (configuration not stated) | 28% |
| O=C(O)CCn1ccc2c(nnc3c(-c4ccc(F)cc4)cnn32)c1=O | 4.01% |
| C[C@@H]1CN(C(=O)CCCN2CCOCC2)CC[C@@]1(O)C1CCC1 | -2.95% |
| O=C1NC2(CCN(C/C=C/c3ccccc3)CC2)CC1c1ccccc1 (configuration not stated) | -47.1% |
| Cc1cc2nc(C(C)C)cc(NCCNc3ncccc3C)n2n1 | 16.9% |
| CNc1cc(C(=O)N2CCCCC2CCn2ccnc2C)ccn1 (configuration not stated) | 1.85% |
| O=C1CC(NCc2ccncc2)CN1Cc1cccc(F)c1 (configuration not stated) | -7.12% |
| c1cnn(CC2CN(Cc3csc(C4CCCCC4)n3)CCO2)c1 (configuration not stated) | -6.37% |
| O=C1NCCN1C1CCN(CCOc2ccccc2F)CC1 | -3.63% |
| Cc1cc(CN2CCCC2c2noc(C3CC3)n2)c2ccccc2n1 (configuration not stated) | 49.5% |
| CC(C)c1ncc2c(n1)CN(Cc1nc(-c3cccs3)no1)CC2 | -7.91% |

| SMILES | cytotoxicity at 10 µM |
| --- | --- |
| Cc1cnn(C2CCCN(C(=O)CCc3nccs3)C2)c1 (configuration not stated) | -4.49% |
| COC(=O)c1ccc(N2CCN(C(=O)c3cnn(C)c3)C(C)C2)cc1 (configuration not stated) | -11.5% |
| COc1cc(C(=O)Nc2nc(C)no2)ccc1C | -8.39% |
| CC(=O)N1CCCN(CC(C)(O)c2cccc(C(F)(F)F)c2)CC1 (configuration not stated) | -10.3% |
| CN(CC(=O)NC(Cc1ccsc1)c1cccnc1)Cc1cccnc1 (configuration not stated) | -4.04% |
| NC1CCc2nc(-c3cccnc3)nc(Nc3ccc(F)cc3)c2C1 (configuration not stated) | -10.5% |
| CC(C)NC(=O)[C@@H]1CC[C@@H]2[C@@H](CCN2Cc2cn(C)c3ccccc23)O1 | 9.49% |
| c1cnc(N2CC[C@@H](OCC3CC3)[C@@H]2Cc2cccnc2)nc1 | 3.26% |
| O=C(c1cscn1)N1CCO[C@H]2[C@@H](Oc3ccccn3)CC[C@@H]21 | -109% |
| Cc1ccc(CN2CCOCC3(C2)CN(c2ccc(C)s2)C(=O)CO3)o1 (configuration not stated) | 7.31% |
| CNC(=O)c1cc2c(nc1N(C)C)CCN(c1ncccn1)CC2 | -119% |
| O=C(c1ccc(F)cc1)N1CC[C@H]2[C@H]1CCN2CC1CCOCC1 | -76.4% |
| Cc1cccc(CN2CCC3(CCCN(Cc4cnn(C)c4)C3)C2)n1 (configuration not stated) | -113% |
| Cc1cccc(CN2CC[C@@H]3[C@@H]2CCN3C(=O)Cc2ccsc2)n1 | -107% |
| COc1cc(N2C[C@@H]3COC[C@]3(COCc3cccc(C)n3)C2)ncn1 | 12.4% |
| CN(C)C(=O)CO[C@@H]1CC[C@H]2[C@H]1OCCN2c1ncc(F)cn1 | 5.44% |
| Cc1ccc(CN2C[C@@H]3C[C@H](C(=O)Nc4cccnc4)[C@H](C2)O3)cc1 | -83.8% |
| O=C(Cc1ccncc1)N1C[C@H]2CC[C@@H](C1)N(Cc1ccccc1)C2=O | 5.79% |
| CC1(C)CC(n2cc3nc(N4CCCC4)[nH]cc-3c2=O)CC(C)(C)N1 | 9.46% |
